Experimental findings from ChEMBL document CHEMBL4304834, “3-Amino-chromanes and Tetrahydroquinolines as Selective 5-HT2B, 5-HT7, or σ1 Receptor Ligands” (ACS Med Chem Lett, 2019) are described below.

Common to all, as to assay type: cell-based
Assay [1] concerns the target T1, Alpha-2B adrenergic receptor (Homo sapiens, UniProt P18089).
T1 sequence (P18089 whole entry): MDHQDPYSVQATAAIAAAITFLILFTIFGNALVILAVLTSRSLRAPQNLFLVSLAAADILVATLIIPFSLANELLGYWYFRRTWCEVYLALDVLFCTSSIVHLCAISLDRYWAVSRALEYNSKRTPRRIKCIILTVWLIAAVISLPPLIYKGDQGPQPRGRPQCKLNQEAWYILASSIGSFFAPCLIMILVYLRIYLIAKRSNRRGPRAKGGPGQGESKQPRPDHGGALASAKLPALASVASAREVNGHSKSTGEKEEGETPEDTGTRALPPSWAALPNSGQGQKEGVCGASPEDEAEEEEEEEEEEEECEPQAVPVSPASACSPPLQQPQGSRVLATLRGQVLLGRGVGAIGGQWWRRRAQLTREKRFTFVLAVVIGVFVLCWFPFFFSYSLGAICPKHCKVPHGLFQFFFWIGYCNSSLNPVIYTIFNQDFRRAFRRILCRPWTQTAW
The assay is described as follows: Displacement of [3H]-Rauwolscine from human recombinant adrenergic Alpha2B receptor expressed in HEKT cells after 90 mins by microbeta scintillation counting method. Put shortly:
(§1)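 Radioligand binding was run by the NIMH Psychoactive Drug Screening Program. Compounds were first screened at 10 μM. Those giving ≥50% binding were taken to full competition curves. Ki is reported as pKi from a sigmoidal curve fit of triplicate measurements in a single experiment; the error is the curve-fit error.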
For orientation: In a radioligand displacement assay an active substance lowers the binding of a labelled ligand.

The target in assay [2] is T2, Muscarinic acetylcholine receptor M2 (Homo sapiens, UniProt P08172).
T2 sequence (P08172 whole entry): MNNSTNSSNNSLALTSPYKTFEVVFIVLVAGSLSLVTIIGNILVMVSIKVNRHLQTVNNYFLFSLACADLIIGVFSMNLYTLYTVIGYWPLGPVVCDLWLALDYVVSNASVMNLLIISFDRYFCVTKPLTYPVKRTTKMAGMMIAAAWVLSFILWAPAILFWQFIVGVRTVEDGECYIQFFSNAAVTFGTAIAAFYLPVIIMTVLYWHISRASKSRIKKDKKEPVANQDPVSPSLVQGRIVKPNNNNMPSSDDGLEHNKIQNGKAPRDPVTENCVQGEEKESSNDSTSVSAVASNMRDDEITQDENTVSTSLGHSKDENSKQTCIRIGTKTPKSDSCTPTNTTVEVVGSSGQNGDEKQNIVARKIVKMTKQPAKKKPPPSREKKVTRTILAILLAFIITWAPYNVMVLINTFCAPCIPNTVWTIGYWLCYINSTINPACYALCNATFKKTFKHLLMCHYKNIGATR
The assay is described as follows: Displacement of [3H]-QNB/[3H]-NMS from human recombinant Muscarinic acetylcholine M2 receptor expressed in stable CHO cells after 90 mins by microbeta scintillation counting method. Put shortly:
as §1

The target in assay [3] is T3, 5-hydroxytryptamine receptor 3A (Homo sapiens) (UniProt P46098).
T3 sequence (whole entry): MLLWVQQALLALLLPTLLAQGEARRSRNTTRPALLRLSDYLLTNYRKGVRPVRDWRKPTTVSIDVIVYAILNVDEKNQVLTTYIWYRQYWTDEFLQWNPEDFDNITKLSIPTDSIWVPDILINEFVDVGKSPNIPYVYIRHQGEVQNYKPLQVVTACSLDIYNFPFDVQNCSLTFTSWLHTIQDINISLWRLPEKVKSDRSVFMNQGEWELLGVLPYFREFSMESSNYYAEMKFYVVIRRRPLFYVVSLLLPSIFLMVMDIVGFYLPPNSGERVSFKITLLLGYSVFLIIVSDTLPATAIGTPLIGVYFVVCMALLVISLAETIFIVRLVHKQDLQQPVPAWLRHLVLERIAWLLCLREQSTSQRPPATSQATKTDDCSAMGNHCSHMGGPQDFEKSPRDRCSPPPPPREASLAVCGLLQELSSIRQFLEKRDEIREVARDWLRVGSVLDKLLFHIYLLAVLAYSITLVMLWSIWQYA
The assay is described as follows: Displacement of [3H]-GR65630 from human recombinant 5-HT3 receptor expressed in HEKT cells at 10 uM after 90 mins by microbeta scintillation counting method relative to control. Put shortly: (§2)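 Radioligand binding run by the NIMH Psychoactive Drug Screening Program. […] Otherwise Ki comes from sigmoidal curve fits of triplicate measurements in a single experiment, or is averaged over repeated experiments each run in triplicate.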

Assay [4] concerns the target T4, Alpha-1B adrenergic receptor (Homo sapiens) (UniProt P35368).
T4 sequence (whole entry): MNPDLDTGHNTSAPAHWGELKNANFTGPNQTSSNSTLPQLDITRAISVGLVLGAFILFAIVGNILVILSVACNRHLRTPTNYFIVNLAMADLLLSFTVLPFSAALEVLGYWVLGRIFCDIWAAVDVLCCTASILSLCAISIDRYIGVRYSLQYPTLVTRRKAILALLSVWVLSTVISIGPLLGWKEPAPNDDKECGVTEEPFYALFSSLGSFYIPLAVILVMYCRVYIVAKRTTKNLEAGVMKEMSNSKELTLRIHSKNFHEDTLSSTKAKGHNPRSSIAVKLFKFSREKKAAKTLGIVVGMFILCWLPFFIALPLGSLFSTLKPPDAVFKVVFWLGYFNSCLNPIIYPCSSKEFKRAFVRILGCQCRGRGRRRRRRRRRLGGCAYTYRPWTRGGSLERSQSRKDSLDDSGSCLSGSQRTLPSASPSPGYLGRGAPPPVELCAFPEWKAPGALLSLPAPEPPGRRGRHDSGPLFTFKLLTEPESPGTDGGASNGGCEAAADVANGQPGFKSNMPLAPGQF
The assay is described as follows: Displacement of [3H]-Prazosin from human recombinant adrenergic Alpha1B receptor expressed in HEKT cells at 10 uM after 90 mins by microbeta scintillation counting method relative to control.

In assay [5] the target is Beta-3 adrenergic receptor (Homo sapiens, UniProt P13945). Nature of the assay: Displacement of [3H]-CGP12177 from human recombinant adrenergic Beta3 receptor expressed in Flp-In HEK cells at 10 uM after 90 mins by microbeta scintillation counting method relative to control. Put shortly:
as §2

In assay [6] the target is T5, Muscarinic acetylcholine receptor M1 (Homo sapiens) (UniProt P11229).
T5 sequence (whole entry): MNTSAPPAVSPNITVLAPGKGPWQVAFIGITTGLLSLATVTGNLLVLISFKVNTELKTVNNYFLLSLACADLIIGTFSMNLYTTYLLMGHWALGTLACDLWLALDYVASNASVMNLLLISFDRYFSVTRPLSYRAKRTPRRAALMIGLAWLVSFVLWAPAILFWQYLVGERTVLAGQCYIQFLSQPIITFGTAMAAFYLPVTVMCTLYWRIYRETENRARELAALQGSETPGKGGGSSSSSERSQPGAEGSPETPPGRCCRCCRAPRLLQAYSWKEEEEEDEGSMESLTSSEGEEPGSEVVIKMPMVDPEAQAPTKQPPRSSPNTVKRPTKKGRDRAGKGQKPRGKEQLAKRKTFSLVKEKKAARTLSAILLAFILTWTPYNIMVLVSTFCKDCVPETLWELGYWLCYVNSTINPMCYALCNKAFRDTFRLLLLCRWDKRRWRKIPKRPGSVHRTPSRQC
The assay is described as follows: Displacement of [3H]-QNB/[3H]-NMS from human recombinant Muscarinic acetylcholine M1 receptor expressed in stable CHO cells at 10 uM after 90 mins by microbeta scintillation counting method relative to control.

pKi: −log10 of the molar value. Some results are limits rather than exact numbers.

Sequence of Beta-3 adrenergic receptor (P13945 whole entry, looked up): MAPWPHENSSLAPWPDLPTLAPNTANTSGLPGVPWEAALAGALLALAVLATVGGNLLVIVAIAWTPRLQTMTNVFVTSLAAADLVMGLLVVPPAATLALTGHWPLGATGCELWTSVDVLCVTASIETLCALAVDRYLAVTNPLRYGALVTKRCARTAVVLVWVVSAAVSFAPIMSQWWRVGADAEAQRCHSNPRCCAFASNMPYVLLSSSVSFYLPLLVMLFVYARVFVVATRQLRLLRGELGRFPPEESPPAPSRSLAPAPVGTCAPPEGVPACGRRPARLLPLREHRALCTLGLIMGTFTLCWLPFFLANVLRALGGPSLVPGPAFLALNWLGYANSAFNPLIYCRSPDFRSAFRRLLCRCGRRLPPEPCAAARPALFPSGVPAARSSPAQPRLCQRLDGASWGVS

One may read the pKi as the negative decadic logarithm of the Ki, by convention in mol/L. The inhibition is the share of the control response that was lost under treatment. Take `CC[C@H]1c2cc(OC)ccc2CC[C@@]1(C)N` (racemic): the pKi is 5.30 in assay [1] and under 5.00 in assay [2]. Also, the inhibition in assay [3], in assay [4], in assay [5] and in assay [6] was under 50% in each case.
With `C[C@@]12CN(c3ccccc3)c3ccccc3[C@@H]1CCN2` (racemic), the negative logarithm of the Ki (pKi) in assay [1] and in assay [2] was under 5.00 in each case.
As for `CC[C@H]1c2cc(C)ccc2OC[C@@]1(C)N` (racemic), the pKi in assay [1] and in assay [2] was under 5.00 throughout. The inhibition in assay [3], in assay [4], in assay [5] and in assay [6] was under 50% each time.
Turning to `CC[C@H]1c2ccccc2N(c2ccccc2)C[C@@]1(C)N` (racemic), the pKi in assay [1] was 6.40; in assay [2] it was under 5.00.
On to `COc1cc(OC)c2c(c1)OC[C@@]1(C)NCC[C@@H]21` (racemic), for which the pKi in assay [1] and in assay [2] was under 5.00 throughout. In addition, the inhibition in assay [3], in assay [4], in assay [5] and in assay [6] was under 50% in each case.
